Screens deposited in PubChem by several laboratories.
Shown are actives, neighbours in structure and some others; about 2.6% of the full set was active somewhere.
Hsp70 act: Hsp70 transcriptional activators, primary screen, cell-based, HeLa, Hsp70 promoter luciferase, luminescence, 10 µM. activation, % at 10 µM. HeLa Hsp70 promoter luciferase reporter; scaled: vehicle 0, proteasome-inhibitor control 100%. 200,000 compounds, 0.04% hits;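 active = activation above the mean across all tested compounds plus 3 SD, cutoff set per campaign, cut at about 5.5% in these data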;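 also: 100% = MG132 at 30 µM as the positive control and 0% = DMSO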
Rad51 HR inh: human RAD51 strand exchange inhibitors, primary screen, biochemical, fluorescence; hRad51 DNA strand exchange, fluorescence dequenching; inhibition, % at 10 µM; 200,000 compounds, 0.085% hits;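 active = inhibition above 40% at the single screening dose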;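 also: 0% = DMSO control wells and 100% = blanks with heterologous ssDNA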
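Test system: preformed human Rad51 ssDNA filaments; also added: Donor/quencher-labelled 47-bp dsDNA substrate; doses: 10 µM final, single point; times: 37 °C 15-min filament assembly, 30-min compound preincubation, 15-min exchange; detection: FRET fluorescence dequenching, excitation 485 nm, emission 520 nm; read-out basis: Fluorescence-based percent inhibition, control- and blank-normalised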
HSV replic up: enhancers of HSV replication in host cells, fold increase, host cell viability. HSV replication augmentation in cells. maximum fold increase. 220,000 compounds, 0.005% hits; in the data active = maximum fold increase above about 1.5; tested in PC3 cells
MDM2 E3 inh: MDM2-luciferase reporter signal enhancers, primary screen, MDM2 E3 ligase inhibitor project, cell-based, luminescence, 1536-well; E3 ubiquitin-protein ligase Mdm2 (Homo sapiens), Q00987; cell-based MDM2 ubiquitination luciferase reporter, 2 h; 0 = plate control, 100 = twice control, blank-subtracted; signal enhancement, % at 5 µM; 210,000 compounds, 0.11% hits; AID 1230, 2008;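 active = signal enhancement of 30% or more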;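 also: luminescence tracks abundance of the self-degrading MDM2-luciferase fusion protein; higher signal means inhibition of MDM2 E3 ligase activity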
Target sequence (Q00987 whole entry, looked up, the tested form may be a part): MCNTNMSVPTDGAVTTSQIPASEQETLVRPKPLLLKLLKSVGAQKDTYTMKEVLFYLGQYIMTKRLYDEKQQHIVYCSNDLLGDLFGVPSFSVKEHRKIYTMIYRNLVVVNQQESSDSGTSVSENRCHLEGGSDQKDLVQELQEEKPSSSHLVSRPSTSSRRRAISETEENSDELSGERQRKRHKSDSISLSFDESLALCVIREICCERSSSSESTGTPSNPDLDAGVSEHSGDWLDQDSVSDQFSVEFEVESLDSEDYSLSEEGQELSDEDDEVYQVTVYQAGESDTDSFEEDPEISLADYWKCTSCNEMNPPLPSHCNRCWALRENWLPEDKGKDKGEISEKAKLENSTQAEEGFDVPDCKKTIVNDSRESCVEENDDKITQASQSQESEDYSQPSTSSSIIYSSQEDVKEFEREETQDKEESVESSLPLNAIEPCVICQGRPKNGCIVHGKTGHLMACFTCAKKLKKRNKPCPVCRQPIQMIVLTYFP
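test system = mammalian cells stably expressing self-ubiquitinating, self-degrading MDM2 E3–luciferase fusion | quantity = 2000 cells/well | incubation = cell settling 4 h, compound treatment 2 h, both 37 °C | signal = luminescence with SteadyLite reagent, 15 min at room temperature | evaluation = % enhancement relative to plate controls after blank subtraction | benchmarks = plate controls and plate blanks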
HSF1 activator: HSF-1 activators, primary screen, NIH3T3-HGL cells, MG132 stress, luminescence, single point; AID 504408, 2011; NIH3T3-HGL HSF-1 luciferase reporter, 8 h; 100% = twice DMSO control signal; activation, % at 9 µM; 300,000 compounds, 1.7% hits;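 active = mean replicate activation of at least 50% with a set share of replicates each reaching 50%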;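 also: 0% = median of the neutral control wells and 100% = twice that signal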
HSF1 inhib: HSF1 inhibitors in luciferase reporter cells, primary screen, cell-based, NIH3T3, luminescence | NIH3T3-HGL HSE-luciferase, MG132-induced, luminescence 8 h; active compounds read low | activity change, negative = inhibition, % at 7.5 µM (by protocol) | 300,000 compounds, 0.77% hits | AID 2098, 2009;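 active = more than half of replicate wells show activity change below -50%, luminescence cut by over half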;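 also: luciferase reports HSF-1 transcriptional activity via heat shock element; 0% = median of DMSO wells and -100% = zero luminescence signal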
An asterisk follows results filed as active; i = inactive; nt = no result shown.

SMILES | Hsp70 act | Rad51 HR inh | HSV replic up | MDM2 E3 inh | HSF1 activator | HSF1 inhib
O=C(N/N=C/c1cccc(Br)c1)C1CC(=O)N(c2ccccc2)C1 (configuration not stated) | nt | nt | nt | nt | 4.9 | 2.1
CC[C@H](C)/C=C(C)/C=C/C(=O)Cc1cc(O)c(C)c(O)c1C=O | nt | -27.2 | i | -30.3 | 78.3* | 44.5
Cn1c(N)c(S(=O)(=O)N2CCN(c3ccccc3)CC2)c(=O)n(C)c1=O | -0.1 | 7.5 | i | 13.9 | 21.0 | 7.0
COc1ccc(CCN2CC(C(=O)NCCc3ccccn3)CCC2=O)cc1 (configuration not stated) | nt | nt | nt | nt | -7.6 | 3.1
Cc1ccc(S(=O)(=O)Nc2cc3c4c(c2)CCN4C(=O)CC3)cc1 | nt | nt | nt | nt | 57.5* | 35.0
CCC(=NCc1ccc(Cl)c(Cl)c1)c1nc(-c2ccco2)oc1O | -0.3 | 1.7 | i | -6.2 | 71.7* | 36.8
O=C(Nc1nccs1)c1sc2cc(Cl)ccc2c1Cl | 0.0 | -1.7 | i | -17.0 | 56.1* | 25.6
O=C(N/N=C/C(Cl)=C/c1ccccc1)c1ccco1 | 2.2 | -19.2 | i | -5.5 | 53.6* | 3.8
CCOC(=O)c1sc(NC(=O)CSc2nncs2)c(C(=O)OCC)c1C | -0.1 | 4.6 | i | -6.8 | 55.7* | 38.9
N#CC1=C(N)N(c2ccc(Oc3ccccc3)cc2)C(=O)C1 | -0.3 | 1.6 | i | 3.2 | -91.5 | -89.0*
COCCn1c(Cc2ccccc2)nnc1SCC(=O)Nc1oc(C)c2c(C)n[nH]c(=O)c12 | nt | nt | nt | nt | -3.4 | -8.8
c1ccc(-c2cc(-c3ccccc3)n3ncnc3n2)cc1 | -0.2 | 2.3 | i | -13.9 | 4.3 | 6.4
O=C(Cc1cccs1)N1CCN(c2ccc([N+](=O)[O-])cc2)CC1 | -0.2 | 8.2 | i | -10.7 | 6.1 | 4.0
Cc1c(Cl)ccc2sc(NC(=O)c3ccco3)nc12 | nt | nt | nt | nt | 31.4 | 25.5
CN(C)c1ccc(/C=C/c2nc3ccccc3c(=O)[nH]2)cc1 | nt | nt | nt | nt | -31.6 | -23.7
COc1ccccc1OCc1cc(C(=O)N2CCN(C)C(c3ccccc3)C2)no1 (configuration not stated) | nt | nt | nt | nt | -13.9 | -5.7
CC(C)OCCCNC(=O)c1cc(-c2cccnc2)nc2ccccc12 | nt | nt | nt | nt | 4.7 | 1.4
O=S(=O)(NNC(=S)Nc1ccc(S(=O)(=O)Nc2ncccn2)cc1)c1ccc(Br)cc1 | nt | nt | nt | nt | 8.5 | -2.8
Brc1ccsc1/C=N/Nc1ccccc1 | nt | nt | nt | nt | 1.5 | -3.9
O=C(N/N=C/C(Br)=C/c1ccccc1)c1cc(-c2ccco2)[nH]n1 | 0.1 | nt | i | 0.5 | 130.2* | 125.0
COc1ccc(C(=O)NC(=S)NCCO)cc1Br | -0.1 | -2.2 | i | 1.6 | -73.9 | -67.8*
Cc1cc(C)nc(S/C=C/C(=O)c2ccccc2F)n1 | nt | 8.1 | i | 38.7* | 188.8* | 150.5
CC(C)N(Cc1cn[nH]c1-c1ccc(-c2ccccc2)cc1)Cc1nccn1C | -0.3 | 11.3 | i | -5.4 | 58.9* | 28.5
CC(C)CN=c1cc(-c2ccccc2)oc2ccc(Cl)cc12 | 1.3 | -14.6 | i | -9.2 | 59.9* | 48.0
O=C(CSc1ncn[nH]1)c1ccccc1 | -0.2 | 0.1 | i | 8.6 | 3.8 | 0.9
CSc1ccc(C(=O)C2CCCN(C(=O)Cn3cnnn3)C2)cc1 (configuration not stated) | nt | nt | nt | nt | 3.2 | -0.4
Cc1ccc2nc(-c3ccc4c(c3)OCCO4)cn2c1 | nt | 1.9 | i | -86.1 | -1.8 | -5.9
O=C(N/N=C/c1cccc(Oc2ccccc2)c1)c1ccccc1F | nt | nt | nt | nt | -0.4 | 2.6
